PERK inh – block of dimerizer-induced PERK translation repression, primary screen, PERK inhibitor project, CHO PERK-DD cells, SEAP luminescence, HTS | actives 0.17% (n = 220,000) | inhibition, % at 5.6 µM | CHO PERK-DD fusion, SEAP luminescence translation reporter | AID 1416, 2008 | Eukaryotic translation initiation factor 2-alpha kinase 3 (Homo sapiens), Q9NZJ5;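 active means inhibition above the mean inhibition of all tested compounds plus 3 SD, set separately per screening campaign, cut at about 2.9% in these data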;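 further: PERK kinase domain activated by AP20187 dimerizer at 100 nM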
Target sequence (Q9NZJ5 whole entry, looked up, the tested form may be a part): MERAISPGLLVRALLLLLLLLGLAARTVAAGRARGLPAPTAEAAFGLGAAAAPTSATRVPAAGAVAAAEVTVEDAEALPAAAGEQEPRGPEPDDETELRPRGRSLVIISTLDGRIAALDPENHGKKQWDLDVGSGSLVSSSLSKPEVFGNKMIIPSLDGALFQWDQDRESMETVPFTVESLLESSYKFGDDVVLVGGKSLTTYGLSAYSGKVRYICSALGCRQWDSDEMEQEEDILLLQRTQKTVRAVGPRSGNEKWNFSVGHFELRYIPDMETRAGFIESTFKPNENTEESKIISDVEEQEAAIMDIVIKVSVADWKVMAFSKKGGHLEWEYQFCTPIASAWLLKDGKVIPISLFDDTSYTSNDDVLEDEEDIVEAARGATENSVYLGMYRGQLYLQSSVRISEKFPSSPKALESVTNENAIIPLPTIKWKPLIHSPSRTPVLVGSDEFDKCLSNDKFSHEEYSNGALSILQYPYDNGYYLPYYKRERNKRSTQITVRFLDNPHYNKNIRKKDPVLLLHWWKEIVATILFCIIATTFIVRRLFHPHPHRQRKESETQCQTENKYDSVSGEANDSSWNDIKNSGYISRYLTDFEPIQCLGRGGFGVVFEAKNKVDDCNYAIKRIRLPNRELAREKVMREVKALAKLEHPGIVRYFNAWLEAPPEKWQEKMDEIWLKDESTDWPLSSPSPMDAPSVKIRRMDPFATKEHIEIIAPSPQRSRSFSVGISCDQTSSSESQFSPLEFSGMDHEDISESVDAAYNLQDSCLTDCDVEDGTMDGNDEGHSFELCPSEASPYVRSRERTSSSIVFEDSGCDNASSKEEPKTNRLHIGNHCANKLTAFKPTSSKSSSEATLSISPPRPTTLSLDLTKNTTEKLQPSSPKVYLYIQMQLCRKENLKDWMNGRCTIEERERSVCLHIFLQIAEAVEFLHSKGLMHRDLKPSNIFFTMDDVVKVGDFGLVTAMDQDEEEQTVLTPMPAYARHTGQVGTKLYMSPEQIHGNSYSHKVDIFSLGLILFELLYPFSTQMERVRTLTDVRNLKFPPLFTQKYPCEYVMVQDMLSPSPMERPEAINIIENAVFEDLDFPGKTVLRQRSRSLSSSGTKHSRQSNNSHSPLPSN
HMGR II inh – inhibitors of E. faecalis class II HMGR, primary screen, biochemical, Enterococcus faecalis; actives 0.41% (n = 190,000); HMG-CoA reductase (Enterococcus faecalis, mvaE); inhibition, % at 10 µM; purified E. faecalis HMGR, NADPH absorbance 340 nm kinetic;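 active means inhibition above a set limit, the median over all tested compounds plus 3 SD, cut at about 9.5% in these data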;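 further: enzyme runs in reverse so mevalonate oxidation gives rising NADPH absorbance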
Rad51 HR inh – human RAD51 strand exchange inhibitors, primary screen, biochemical, fluorescence. DNA repair protein RAD51 homolog 1 (Homo sapiens), Q06609. hRad51 DNA strand exchange, fluorescence dequenching. inhibition, % at 10 µM. actives 0.085% (n = 200,000). AID 1385, 2008;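 active means inhibition above 40% at the single screening dose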
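Assay system: Human Rad51 nucleoprotein filaments preassembled on unlabelled ssDNA | Reagent: Donor/quencher-labelled 47-bp dsDNA substrate | Doses: One concentration, 10 µM final | Times: 37 °C 15-min filament assembly, 30-min compound preincubation, 15-min exchange | Technique: Fluorescein emission 520 nm, excitation 485 nm | Benchmarks: Plate control and blank wells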
ABCG2 block – ABCG2 efflux pump inhibitors, primary screen, multiplex with ABCB1, IgMXP3 cells, flow cytometry; JC-1 efflux; actives 0.1% (n = 190,000); inhibition, % at 6.6 µM; Broad substrate specificity ATP-binding cassette transporter ABCG2 (Homo sapiens), Q9UNQ0;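 active means inhibition above 80%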
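material = IgMXP3 (ABCG2) plus far-red-tagged CCRF-Adr (ABCB1) cells | amount = 3 million cells/mL, equal mix of both lines | also added = JC-1 transporter substrate | dosing = one concentration, 6.6 µM final | schedule = 10 min at 25 °C | measured by = flow cytometric JC-1 green MFI at 530 nm | read-out basis = percent efflux inhibition, scaled nicardipine 100% to DMSO 0%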
ABCB1 block – ABCB1 efflux pump inhibitors, primary screen, cell-based, multiplex, flow cytometry, ABCG2 counter-screen; ATP-dependent translocase ABCB1 (Homo sapiens), P08183; CCRF-Adr cells, JC-1 efflux; inhibition, % at 6.6 µM; actives 0.067% (n = 190,000); AID 1326, 2008; in the data active means inhibition above about 40%;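 further: higher value means more JC-1 retained so stronger ABCB1 efflux block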
Furin inhibitor – human furin inhibitors, primary screen, biochemical, fluorescence intensity; P09958; purified furin, fluorogenic substrate cleavage; inhibition, % at 20 µM or 30 µM; actives 0.061% (n = 220,000); AID 463115, 2010; in the data active means inhibition above about 25%
Hits are given with their value; n = inactive; x = not tested or not shown. Rows were chosen to be rich in hits. Some 0.77% of all compounds tested hit in one or more screens of this group.

SMILES	PERK inh	HMGR II inh	Rad51 HR inh	ABCG2 block	ABCB1 block	Furin inhibitor
Cc1ccc(S(=O)(=O)Nc2cccc(/C=C/C(=O)O)c2)cc1	n	11	n	n	n	n
CN(C)c1cc(-c2ccc([N+](=O)[O-])cc2)oc(=O)c1Cl	n	x	n	x	x	n
CNCc1nc2ccccc2[nH]1	n	12.5	n	n	n	n
CC(C)(C)NC(=O)NC(=O)COC(=O)CCC1CCCC1	n	x	46	x	x	n
COc1ccccc1Sc1ccccc1/C=N/NC(N)=O	n	15.4	n	n	n	n
C/C(=N/NC(=O)c1cc(O)c(O)c(O)c1)c1ccc([N+](=O)[O-])cc1	n	20.9	n	n	n	n
CCOC(=O)C1CCCN(S(=O)(=O)c2ccc(C)cc2)C1 (stereo not given)	n	n	n	n	n	n
CCN1CCS/C1=C/C=C/C1=[N+](CC)CCS1	n	n	n	n	n	38.3
O=C(O)C1CC=CCC1C(=O)Nc1cccc(Cl)c1 (stereo not given)	n	n	n	n	n	n
O=C(NCc1ccco1)C1CCCN(S(=O)(=O)c2ccc(Br)cc2)C1 (stereo not given)	n	11	n	n	n	n
COc1ccc(OCc2nnc(SC(C)C(=O)Nc3nccs3)n2-c2ccccc2)cc1 (stereo not given)	n	n	n	n	n	n
CCN1C(=O)C2(Nc3ccccc3-c3nc4ccccc4n32)c2cc(OC)ccc21 (stereo not given)	n	n	x	n	53.5	n
Cc1ccccc1CO/N=C/c1[nH]ncc1Br	3.5	x	n	x	x	n
CCOc1ccc2ccccc2c1CNCCN1CCOCC1	n	10	n	n	n	n
O=C(c1cccc(C(F)(F)F)c1)N1CCc2c([nH]c3ccccc23)C1C(F)(F)F (stereo not given)	n	x	n	x	x	n
Nc1nonc1-n1nnc(C(=O)O)c1-c1cccs1	n	10	n	n	n	n
Cn1cnc(S(=O)(=O)N2CCc3ccccc32)c1	3.1	n	n	n	n	n
O=c1c2ccccc2nc(/C=C/c2cccnc2)n1Cc1ccccc1	n	n	48.2	n	n	n
CCN(Cc1cc(=O)n2ccsc2n1)Cc1nc2ccccc2c(=O)[nH]1	n	11.3	n	n	n	n
COCC(=O)NNC(=S)Nc1cccc(C)c1C	n	n	n	n	n	n
CCc1nnc(NC(=O)Cn2nc(-c3ccccc3OC)ccc2=O)s1	n	n	n	n	n	n
CCCCNC(=S)Nc1ccccc1Cc1ccccc1	n	n	n	n	n	n
CCN1CCS/C1=C\C=C\C1=[N+](CC)CCS1	n	n	x	n	n	43.0
COc1ccc(NC(=O)Nc2ncn(Cc3cccc(C(F)(F)F)c3)n2)cc1OC	n	n	n	n	n	29
O=C1COc2ccc(C(=O)c3ccccc3C(=O)NCc3ccccc3)cc2N1	n	n	n	x	x	n
SMILES	PERK inh	HMGR II inh	Rad51 HR inh	ABCG2 block	ABCB1 block	Furin inhibitor
O=C(NCc1ccccn1)c1ccc(-c2ccccc2)cc1	n	n	n	n	n	n
COc1ccc(-c2cc(C3CCN(C(=O)OC(C)(C)C)CC3)[nH]n2)cc1	n	n	x	n	n	n
O=C(CSc1nnc(-c2cccs2)n1-c1ccccc1)N1CCc2ccccc21	n	x	x	x	x	n
CCOc1ccc(C(=O)NCC2CCCO2)cc1OCC (stereo not given)	n	13.0	n	n	n	n
CCOC(=O)c1nnn(-c2nonc2N)c1-c1cccs1	n	n	n	n	n	n
COC(CNC(=O)CNC(=S)N(Cc1ccccc1)Cc1cccnc1)OC	n	9.6	n	n	n	n
FC(F)(F)c1cccc(Cn2cnc(NC(=S)NCCc3ccccc3)n2)c1	n	n	n	n	n	n
CN(C)c1cccc2cccc(N(C)C)c12	n	x	n	x	x	n
O=C(CNC(=S)N(Cc1ccccc1)Cc1cccnc1)NCc1ccccc1	n	n	n	n	n	n
COc1ccc(/C=N/NC(=O)C(C)Sc2ccccn2)cc1[N+](=O)[O-] (stereo not given)	n	14.5	n	n	n	n
CC(=O)NC(Cc1c[nH]c2ccccc12)C(=O)OCC(=O)N1CCCCCC1 (stereo not given)	n	n	n	n	n	n
CC(Cc1cccs1)NC(=S)Nc1ccc(Cl)cc1 (stereo not given)	n	n	n	n	n	n
CC(=O)CSc1nc2cc3c(cc2cc1C#N)OCCO3	n	10.5	n	n	n	n
CN(C)c1ccc(/C=C2/NC(=O)NC2=O)cc1	n	n	x	n	n	n
CCOc1ccccc1N1CCN(C(=O)/C=C/c2cccc([N+](=O)[O-])c2)CC1	n	n	n	n	n	n
CCOC(=O)C1CCN(c2ncnc3c2nnn3Cc2ccccc2Cl)CC1	n	n	55.4	n	n	n
CC(NC=C1C(=O)OC(C)(C)OC1=O)C(=O)O (stereo not given)	3.3	n	x	n	n	n
O=C(Cc1cccs1)NCc1ccccc1	n	n	n	n	n	n
CCCCn1cnc2c(c1=O)c1nc3ccccc3nc1n2Cc1ccc2c(c1)OCO2	n	x	n	x	x	n
CCCCC[C@H](O)/C=C/[C@@H]1[C@@H](C/C=C\CCCC(=O)O)[C@H]2CO[C@@H]1C2	n	11	n	n	n	n
c1ccc(CSc2ccc(-c3cccs3)nn2)cc1	n	n	n	n	n	n
O=C(Cc1cccs1)NCc1ccncc1	3.0	n	x	n	n	n
COc1ccc(C(=O)NC2CCN(CC(=O)Nc3cccc(C)c3)CC2)cc1OC	n	11	n	n	n	n
CSc1n[nH]c(NCc2ccc(C)cc2)n1	n	n	n	n	n	26.8
COc1ccc(/C=N/NC(=O)c2ccccc2)cc1CN1CCN(c2ccc(F)cc2)CC1	n	n	x	n	n	n
Cc1nccc(-c2cc(-c3ccc(Cl)cc3Cl)no2)n1	n	x	n	x	x	n
Cc1c(N=Cc2nc3ccccc3[nH]2)c(=O)n(-c2ccccc2)n1C	n	n	n	n	n	n
CCOC(=O)C1(CCCc2ccccc2)CCN(C(=O)C2CCCN(C(N)=O)C2)CC1 (stereo not given)	n	n	n	n	n	n

Screening data: PubChem BioAssay, several laboratories
